Test results taken from ChEMBL document CHEMBL4406822, “Neuroactive Steroid N-Methyl-d-aspartate Receptor Positive Allosteric Modulators: Synthesis, SAR, and Pharmacological Activity” (J Med Chem, 2019).
Calls of active or inactive are those of the source. The calls are words filed in the database; no cut-off is given here.

Experiments:
[1] = Clearance in iv dosed rat; assay type: ADME, organism-based; conditions: in vivo
[2] = Stability in human liver microsomes; assay type: ADME, Microsome; conditions: read-out: Stability
[3] = Volume of distribution at steady state in rat; assay type: ADME; conditions: in vivo, read-out: Vdss
[4] = target: T1, Glutamate NMDA receptor; GRIN1/GRIN2B (Homo sapiens, UniProt Q05586+Q13224); assay: Positive allosteric modulation of recombinant human GluN1/GluN2B receptor stably expressed in HEK293 cells assessed as increase in glycine/L-glutamate-induced channel current at -70 mV holding potential by IonWork […] method; assay type: cell-based
Method in brief: (§1)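 Stable HEK293 lines expressing GluN1/GluN2A or GluN1/GluN2B, measured by automated whole-cell patch clamp (Ionworks Barracuda). Cells were held at -70 mV and stepped to -45 mV during agonist application (EC20 L-glutamate plus 50 µM glycine). The test article was first pre-applied alone for 5 min, then co-applied with agonist to record potentiation. Concentration-response percent potentiation gave EC50 and Emax.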

[5] = Stability in rat liver microsomes; assay type: ADME, Microsome; conditions: read-out: Stability
[6] = target: T2, Glutamate NMDA receptor; GRIN1/GRIN2A (Homo sapiens, UniProt Q05586+Q12879); assay: Positive allosteric modulation of recombinant human GluN1/GluN2A receptor expressed in Xenopus laevis oocytes assessed as increase in glycine/L-glutamate-induced channel current at -80 mV holding potential by two-electrode voltage clamp method relative to control; assay type: cell-based
[7] = target: T2, Glutamate NMDA receptor; GRIN1/GRIN2A; assay: Positive allosteric modulation of recombinant human GluN1/GluN2A receptor expressed in Xenopus laevis oocytes assessed as increase in glycine/L-glutamate-induced channel current at -80 mV holding potential by two-electrode voltage clamp method; assay type: cell-based
[8] = Oral bioavailability in rat; assay type: ADME, organism-based; conditions: in vivo
[9] = Half life in rat; assay type: ADME; conditions: in vivo
[10] = target: Glutamate NMDA receptor; Grin1/Grin2a (Rattus norvegicus) (UniProt P35439+Q00959); assay: Positive allosteric modulation of recombinant rat GluN1/GluN2A receptor expressed in Xenopus laevis oocytes assessed as increase in glycine/L-glutamate-induced channel current at -80 mV holding potential by two-electrode voltage clamp method relative to control; assay type: cell-based
[11] = species: Canis lupus familiaris; assay: Positive allosteric modulation of recombinant dog GluN1/GluN2A receptor expressed in Xenopus laevis oocytes assessed as increase in glycine/L-glutamate-induced channel current at -80 mV holding potential by two-electrode voltage clamp method relative to control; assay type: cell-based
[12] = target: T2, Glutamate NMDA receptor; GRIN1/GRIN2A; assay: Positive allosteric modulation of recombinant human GluN1/GluN2A receptor stably expressed in HEK293 cells assessed as increase in glycine/L-glutamate-induced channel current at -70 mV holding potential by IonWork […] method; assay type: cell-based; method in brief: as §1
[13] = target: T2, Glutamate NMDA receptor; GRIN1/GRIN2A; assay: Positive allosteric modulation of recombinant human GluN1/GluN2A receptor stably expressed in HEK293 cells assessed as increase in glycine/L-glutamate-induced channel current at -70 mV holding potential by IonWork […] method relative to control; assay type: cell-based; method in brief: as §1
[14] = target: T1, Glutamate NMDA receptor; GRIN1/GRIN2B; assay: Positive allosteric modulation of recombinant human GluN1/GluN2B receptor stably expressed in HEK293 cells assessed as increase in glycine/L-glutamate-induced channel current at -70 mV holding potential by IonWork whole cell patch clamp method relative to control
[15] = Positive allosteric modulation of recombinant dog GluN1/GluN2A receptor expressed in Xenopus laevis oocytes assessed as increase in glycine/L-glutamate-induced channel current at -80 mV holding potential by two-electrode voltage clamp method; assay type: cell-based; conditions: Canis lupus familiaris
[16] = target: Glutamate NMDA receptor; Grin1/Grin2a (Rattus norvegicus, UniProt P35439+Q00959); assay: Positive allosteric modulation of recombinant rat GluN1/GluN2A receptor expressed in Xenopus laevis oocytes assessed as increase in glycine/L-glutamate-induced channel current at -80 mV holding potential by two-electrode voltage clamp method; assay type: cell-based
[17] = Drug uptake in 20 to 21 months old Wistar Han rat model of aged-induced memory deficit brain at 3 mg/kg, ip measured after 4 hrs; assay type: ADME, organism-based; conditions: read-out: Drug uptake
[18] = tested on: Hippocampus; assay: Induction of synaptic plasticity in postnatal 120 to 150 day rat brain hippocampal slice assessed as stimulation of theta burst stimulaiton-induced field potential potentiation at 1 uM treated 20 mins prior to theta burst stimulation and measured after 60 mins by electrophysiological method; assay type: functional, tissue-based
[19] = tested on: Rattus norvegicus; assay: Improvement in social recognition in 20 to 21 months old Wistar Han rat model of aged-induced memory deficit assessed as reduction in time spent with familiar juvenile at 10 mg/kg, ip administered 4 hrs prior to training trial and measured after 30 mins; assay type: functional, organism-based
[20] = Ratio of drug level in Sprague-Dawley rat brain to plasma at 2.5 mg/kg, iv measured after 1 hr; assay type: ADME, organism-based; conditions: brain and plasma, read-out: BPR
[21] = Drug uptake in 20 to 21 months old Wistar Han rat model of aged-induced memory deficit brain at 1 mg/kg, ip measured after 4 hrs; assay type: ADME, organism-based; conditions: read-out: Drug uptake
[22] = tested on: Rattus norvegicus; assay: Improvement in social recognition in 20 to 21 months old Wistar Han rat model of aged-induced memory deficit assessed as reduction in time spent with familiar juvenile at 3 mg/kg, ip administered 4 hrs prior to training trial and measured after 30 mins; assay type: functional, organism-based
[23] = Drug uptake in 20 to 21 months old Wistar Han rat model of aged-induced memory deficit brain at 10 mg/kg, ip measured after 4 hrs; assay type: ADME, organism-based; conditions: read-out: Drug uptake
[24] = tested on: Rattus norvegicus; assay: Improvement in social recognition in 20 to 21 months old Wistar Han rat model of aged-induced memory deficit assessed as reduction in time spent with familiar juvenile at 1 mg/kg, ip administered 4 hrs prior to training trial and measured after 30 mins; assay type: functional, organism-based
[25] = Ratio of drug level in Sprague-Dawley rat brain to plasma at 10 mg/kg, ip measured after 1 hr; assay type: ADME, organism-based; conditions: brain and plasma, read-out: BPR
[26] = target: T1, Glutamate NMDA receptor; GRIN1/GRIN2B; assay: Potency index, ratio of 24(S)-hydroxycholesterol EC50 to test compound EC50 for positive allosteric modulation of recombinant human GluN1/GluN2B receptor stably expressed in HEK293 cells; assay type: cell-based
[27] = target: T2, Glutamate NMDA receptor; GRIN1/GRIN2A; assay: Potency index, ratio of 24(S)-hydroxycholesterol EC50 to test compound EC50 for positive allosteric modulation of recombinant human GluN1/GluN2A receptor stably expressed in HEK293 cells; assay type: cell-based
[28] = tested on: Hippocampus; assay: Induction of synaptic plasticity in postnatal 60 to 90 day rat brain hippocampal slice assessed as change in theta burst stimulaiton-induced field potential potentiation at 1 uM treated 20 mins prior to theta burst stimulation by electrophysiological method; assay type: functional, tissue-based

SMILES	clearance [1] [mL/min/kg]	microsomal CLint [2] [µL/min/mg]	Vd [3] [L/kg]	EC50 [4] [nM]	microsomal CLint [5] [µL/min/mg]	bioavailability [8] [%]	half-life [9] [h]	EC50 [12] [nM]	Emax [13] [%]	Emax [14] [%]	Activity [18]	also measured
CC(C)[C@@H](O)CC[C@@H](C)[C@H]1CC[C@H]2[C@@H]3CC=C4C[C@@H](O)CC[C@]4(C)[C@H]3CC[C@]12C	98.3	10	2.5	530	52	9	0.54	150	210	150		Emax [6]: 73%; EC50 [7]: 300 nM; Emax [10]: 180%; Emax [11]: 130%; EC50 [15]: 650 nM; EC50 [16]: 650 nM
C[C@H](CCC(C)(C)O)[C@H]1CC[C@H]2[C@@H]3CC=C4C[C@@](C)(O)CC[C@]4(C)[C@H]3CC[C@]12C	18.3	13	0.65	38	35	28		480	220	92	Active	concentration at 4 h [17]: 900 nM; Activity [19]: Active; Kp at 1 h [20]: 0.6; concentration at 4 h [21]: 400 nM; Activity [22]: inactive; concentration at 4 h [23]: 3700 nM; Activity [24]: Active
CC(C)[C@@H](O)CC[C@@H](C)[C@H]1CC[C@H]2[C@@H]3CC=C4C[C@@](C)(O)CC[C@]4(C)[C@H]3CC[C@]12C	51.7	< 10	3.7	13	28	15	1.6	33	200	230		Kp at 1 h [25]: 1.3; Ratio EC50 [26]: > 10; Ratio EC50 [27]: 4
C[C@H](CCC(C)(C)O)[C@H]1CC[C@H]2[C@@H]3CC=C4C[C@@H](O)CC[C@]4(C)[C@H]3CC[C@]12C		10		410	30			180	110	140	Active	Activity [28]: inactive
